Assay results reported in ChEMBL document CHEMBL3352630, “Sequestered fulvinol-related polyacetylenes in Peltodoris atromaculata” (J Nat Prod, 2014).

Key:
SK-MEL-28 = assay: Growth inhibition of human SK-MEL-28 cells after 72 hrs by MTT assay; type: functional, cell-based; settings: SK-MEL-28, 72 h
In short: (§1)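 Human cancer cells (carcinoma: A549, MCF-7, PC-3; glioma: Hs683, U373; melanoma: SK-MEL-28) were cultured with the test compound for 72 h. Growth was read by MTT colorimetric assay, and the IC50 for in vitro growth inhibition is given in μM. Etoposide was run alongside as the reference agent.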

[1] = Growth inhibition of human Hs683 cells after 72 hrs by MTT assay; type: functional, cell-based; settings: Hs 683, 72 h; in short: as §1
[2] = Growth inhibition of human U373 cells after 72 hrs by MTT assay; type: functional, cell-based, U-373MG ATCC; settings: U373 MG; in short: as §1
A549 = assay: Growth inhibition of human A549 cells after 72 hrs by MTT assay; type: functional, cell-based; settings: A549, 72 h; in short: as §1
MCF7 = assay: Growth inhibition of human MCF7 cells after 72 hrs by MTT assay; type: functional, cell-based; settings: MCF7, 72 h; in short: as §1
[3] = Growth inhibition of human PC3 cells after 72 hrs by MTT assay; type: functional, cell-based; settings: PC-3, 72 h; in short: as §1

Row | SMILES | IC50 (SK-MEL-28) | IC50 [1] | IC50 [2] | IC50 (A549) | IC50 (MCF7) | IC50 [3]
1 | C#CC(=O)/C=C/CCCCCCCCC/C=C\CCCC/C=C\CCCC/C=C\CCCCCCCCCCCCC/C=C/C(=O)C#C | > 100 µM | > 100 µM | > 100 µM | 37 µM | 82 µM | 86 µM
2 | C#C[C@@H](O)/C=C/CCCCCCCCC/C=C\CCCC/C=C\CCCC/C=C\CCCCCCCCCCCCC/C=C/[C@H](O)C#C | 11 µM | 36 µM | 19 µM | 28 µM | 23 µM | 18 µM
3 | C#C[C@@H](O)/C=C/CCCCCCCCCCCCC/C=C\CCCC/C=C\CCCC/C=C\C/C=C\CCCCCC(O)/C=C/[C@H](O)C#C (some centres undefined) | 3 µM | 23 µM | 15 µM | 31 µM | 15 µM | 32 µM
4 | COc1cc([C@@H]2c3cc4c(cc3[C@@H](O[C@@H]3O[C@@H]5CO[C@@H](C)O[C@H]5[C@H](O)[C@H]3O)[C@H]3COC(=O)[C@H]23)OCO4)cc(OC)c1O [ETOPOSIDE] | 1 µM | 1 µM | 7 µM | 0.1 µM | 17 µM | 2 µM
